Here are results for five compounds from ChEMBL document CHEMBL1145471, “Small molecule regulators of autophagy identified by an image-based high-throughput screen” (Proc Natl Acad Sci U S A, 2007).

Format in all cases: functional
Test [1] deals with H4. The experiment in a line: Increase in light chain 3-GFP+ autophagosome vesicle area per cell in human H4 cells at 7.0 uM after 24 hrs by high throughput fluorescence microscopy relative to control. In short, it runs like this:
(§1)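 H4 cells stably expressing LC3-GFP, seeded in 96-well plates and exposed to compound for 24 h; screening concentrations were 3–12 μM, with rapamycin 0.22 μM and bafilomycin A1 0.40 μM. Cells fixed in 4% paraformaldehyde and stained with 3 μg/ml DAPI. Number, size and intensity of LC3-GFP spots measured by high-throughput fluorescence microscopy and expressed as percent of DMSO-treated wells. Rapamycin was the positive control. Triplicate wells, mean ± SD; experiments repeated three times.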

Test [2] concerns H4. The experiment in a line: Increase in light chain 3-GFP+ autophagosome vesicle intensity per cell in human H4 cells at 7.0 uM after 24 hrs by high throughput fluorescence microscopy relative to control. Put shortly:
(§2)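 H4 cells stably expressing LC3-GFP were grown in DMEM with 10% FBS and 2 mM L-glutamine at 37°C, 5% CO2. They were exposed to each compound for 24 h, with DMSO as negative and rapamycin as positive control. Cells were then fixed in 4% paraformaldehyde and stained with 3 μg/ml DAPI. High-throughput fluorescence imaging scored LC3-GFP spot number, size and intensity, expressed relative to DMSO. Mean ± SD of triplicates; experiments repeated three times.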

For test [3], the system named is H4. The test can be described thus: Effect on FYVE-RFP+ vesicle intensity per cell in human H4 cells after 2 hrs relative to control. Further details: concentration or dose not given beside the values. In short, it runs like this:
(§3)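 H4 cells stably expressing FYVE-RFP (H4-FYVE), grown in DMEM with 10% FBS, penicillin/streptomycin and 2 mM L-glutamine at 37°C, 5% CO2, seeded in 96-well plates and exposed to compound. Fixed in 4% paraformaldehyde, nuclei stained with 3 μg/ml DAPI, FYVE-RFP+ vesicles quantified by high-throughput fluorescence microscopy against DMSO control. Triplicate wells, mean ± SD.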

The test system of test [4] is H4. The experiment in a line: Effect on FYVE-RFP+ vesicle intensity per cell in human H4 cells after 4 hrs relative to control. Further details: concentration or dose not given beside the values. Put shortly: as §3
The subject of test [5] is H4. The test can be described thus: Effect on FYVE-RFP+ vesicle intensity per cell in human H4 cells after 8 hrs relative to control. Further details: concentration or dose not given beside the values. In short, it runs like this:
as §3

Test [6] relates to H4. The experiment in a line: Increase in long-lived protein degradation in human H4 cells after 1 hr relative to control. Also on record: concentration or dose not given beside the values.
Test [7] has as its system H4. The test can be described thus: Increase in long-lived protein degradation in human H4 cells after 2 hrs relative to control. Also on record: concentration or dose not given beside the values.
Test [8] relates to H4. The test can be described thus: Increase in long-lived protein degradation in human H4 cells after 4 hrs relative to control. Further details: concentration or dose not given beside the values.
For test [9], the system named is H4. The experiment in a line: Increase in long-lived protein degradation in human H4 cells after 24 hrs relative to control. Further details: concentration or dose not given beside the values.
For test [10], the system named is H4. The experiment in a line: Induction of light chain 3-GFP level in human H4 cells at 7.0 uM after 24 hrs by high throughput fluorescence microscopy relative to control. Put shortly: (§4)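 H4 cells stably expressing LC3-GFP, grown in DMEM with 10% FBS, penicillin/streptomycin and 2 mM L-glutamine at 37°C, 5% CO2. Cells were seeded in 96-well plates and exposed to library compounds at 3–12 μM for 24 h, then fixed in 4% paraformaldehyde and stained with 3 μg/ml DAPI. LC3-GFP spot number, size and intensity were measured by high-throughput fluorescence microscopy and expressed relative to DMSO. Triplicates, mean ± SD.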

Test [11] deals with H4. The test can be described thus: Increase in light chain 3-GFP+ autophagosome vesicle number per cell in human H4 cells at 7.0 uM after 24 hrs by high throughput fluorescence microscopy relative to control. In short, it runs like this: as §2
Test [12] concerns H4. The test can be described thus: Increase in light chain 3-GFP+ autophagosome vesicle area per cell in human H4 cells at 7.7 uM after 24 hrs by high throughput fluorescence microscopy relative to control. Put shortly: (§5)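 H4 cells stably expressing LC3-GFP, seeded in 96-well plates and exposed to compound for 24 h; fixed in 4% paraformaldehyde, nuclei stained with 3 μg/ml DAPI. Automated fluorescence microscopy scored number, size and intensity of LC3-GFP spots; values expressed relative to DMSO-treated wells, rapamycin positive control. Triplicate wells, mean ± SD; experiments repeated three times.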

The test system of test [13] is H4. The test can be described thus: Increase in light chain 3-GFP+ autophagosome vesicle number per cell in human H4 cells at 7.7 uM after 24 hrs by high throughput fluorescence microscopy relative to control. Put shortly: (§6)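 H4 cells stably expressing LC3-GFP, kept in DMEM/10% FBS at 37°C, 5% CO2, were seeded in 96-well plates and exposed to compound for 24 h. Cells were then fixed in 4% paraformaldehyde and stained with 3 μg/ml DAPI. Automated fluorescence microscopy scored the number, size and intensity of LC3-GFP spots. Values are percent of DMSO wells, in triplicate, mean ± SD. Rapamycin served as positive control.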

In test [14] the test system is H4. The test can be described thus: Increase in light chain 3-GFP+ autophagosome vesicle intensity per cell in human H4 cells at 7.7 uM after 24 hrs by high throughput fluorescence microscopy relative to control. In short, it runs like this: as §5
The test system of test [15] is H4. The test can be described thus: Induction of light chain 3-GFP level in human H4 cells at 7.7 uM after 24 hrs by high throughput fluorescence microscopy relative to control. In short, it runs like this: as §6
For test [16], the system named is H4. The experiment in a line: Increase in light chain 3-GFP+ autophagosome vesicle area per cell in human H4 cells at 3.6 uM after 24 hrs by high throughput fluorescence microscopy relative to control. In short, it runs like this:
as §1

The test system of test [17] is H4. The experiment in a line: Increase in light chain 3-GFP+ autophagosome vesicle number per cell in human H4 cells at 3.6 uM after 24 hrs by high throughput fluorescence microscopy relative to control. Put shortly:
as §2

Test [18] concerns H4. The experiment in a line: Increase in light chain 3-GFP+ autophagosome vesicle intensity per cell in human H4 cells at 3.6 uM after 24 hrs by high throughput fluorescence microscopy relative to control. Put shortly:
as §1

The test system of test [19] is H4. The experiment in a line: Decrease in FYVE-RFP+ vesicle intensity per cell in human H4 cells after 2 hrs relative to control. Further details: concentration or dose not given beside the values. Put shortly: as §3
Test [20] deals with H4. The test can be described thus: Decrease in FYVE-RFP+ vesicle intensity per cell in human H4 cells after 4 hrs relative to control. Further details: concentration or dose not given beside the values. Put shortly: as §3
In test [21] the test system is H4. The test can be described thus: Decrease in FYVE-RFP+ vesicle intensity per cell in human H4 cells after 8 hrs relative to control. Further details: concentration or dose not given beside the values. Put shortly:
as §3

Test [22] deals with H4. The experiment in a line: Induction of light chain 3-GFP level in human H4 cells at 3.6 uM after 24 hrs by high throughput fluorescence microscopy relative to control. In short, it runs like this:
as §4

Test [23] deals with H4. The experiment in a line: Increase in light chain 3-GFP+ autophagosome vesicle area per cell in human H4 cells at 3.4 uM after 24 hrs by high throughput fluorescence microscopy relative to control. In short, it runs like this: as §5
Test [24] relates to H4. The test can be described thus: Increase in light chain 3-GFP+ autophagosome vesicle number per cell in human H4 cells at 3.4 uM after 24 hrs by high throughput fluorescence microscopy relative to control. Put shortly:
as §5

The test system of test [25] is H4. The experiment in a line: Increase in light chain 3-GFP+ autophagosome vesicle intensity per cell in human H4 cells at 3.4 uM after 24 hrs by high throughput fluorescence microscopy relative to control. Put shortly:
as §5

The test system of test [26] is H4. The experiment in a line: Increase in FYVE-RFP+ vesicle intensity per cell in human H4 cells after 2 hrs relative to control. Further details: concentration or dose not given beside the values. Put shortly: as §3
The subject of test [27] is H4. The test can be described thus: Increase in FYVE-RFP+ vesicle intensity per cell in human H4 cells after 4 hrs relative to control. Also on record: concentration or dose not given beside the values. In short, it runs like this: as §3
In test [28] the test system is H4. The experiment in a line: Increase in FYVE-RFP+ vesicle intensity per cell in human H4 cells after 8 hrs relative to control. Further details: concentration or dose not given beside the values. In short, it runs like this: as §3
The test system of test [29] is H4. The experiment in a line: Induction of light chain 3-GFP level in human H4 cells at 3.4 uM after 24 hrs by high throughput fluorescence microscopy relative to control. In short, it runs like this: as §6
The subject of test [30] is H4. The test can be described thus: Increase in light chain 3-GFP+ autophagosome vesicle area per cell in human H4 cells at 5.9 uM after 24 hrs by high throughput fluorescence microscopy relative to control. In short, it runs like this:
as §1

Test [31] deals with H4. The experiment in a line: Increase in light chain 3-GFP+ autophagosome vesicle number per cell in human H4 cells at 5.9 uM after 24 hrs by high throughput fluorescence microscopy relative to control. In short, it runs like this:
as §2

Test [32] relates to H4. The test can be described thus: Increase in light chain 3-GFP+ autophagosome vesicle intensity per cell in human H4 cells at 5.9 uM after 24 hrs by high throughput fluorescence microscopy relative to control. Put shortly: as §2
For test [33], the system named is H4. The test can be described thus: Induction of light chain 3-GFP level in human H4 cells at 5.9 uM after 24 hrs by high throughput fluorescence microscopy relative to control. Put shortly: as §4

For `COC(=O)C1=C(C)NC(C)=C([N+](=O)[O-])C1c1ccccc1C(F)(F)F` (stereo not given), the Activity amounted to 165.46% in [1]; 181.32% in test [2]; 110.18% in test [3]; 57.79% in test [4]; 79.7% in [5]; 104.43% in test [6]. Further, the Activity is 115.5% in [7]; 115.35% in test [8]; 102.15% in test [9]; 134.45% in [10]; 146.82% in test [11].

Consider `CN1CCN(C2=Nc3cc(Cl)ccc3Nc3ccccc32)CC1` [CLOZAPINE], for which the Activity in [12] is on record as 275.5%; in test [13], 216.53%; in test [14], 350.13%; in [3] it was 64.04%; in test [4], 74.79%; in test [5], 78.38%. The Activity in test [6] was 115.64%; in [7], 125.71%; in test [8] it was 11.93%; in [9], 119.5%; in [15] it was 139.18%.

Turning to `CC[C@@]1([C@@H]2O[C@@H]([C@H]3O[C@@](O)(CO)[C@H](C)C[C@@H]3C)C[C@@H]2C)CC[C@H]([C@]2(C)CC[C@]3(C[C@H](O)[C@@H](C)[C@@H]([C@@H](C)[C@@H](OC)[C@H](C)C(=O)O)O3)O2)O1` [MONENSIN], the Activity in test [16] was 418.31%; in [17], 312.92%; in [18], 639.29%; in test [19] it was 81.22%; in test [20] it was 66.44%; in [21] it was 59.14%. The Activity in test [6] turned out to be 107.28%; in [7], 123.64%; in [8], 109.16%; in test [9], 107.54%; in test [22] it was 92.38%.

As for `CO[C@@H]1C[C@@H](C[C@H]2CC[C@H](C)[C@H]([C@@H](C)C(=O)O)O2)O[C@]2(O[C@](C)([C@H]3CC[C@@](C)([C@@H]4O[C@@H]([C@H]5O[C@@](O)(CO)[C@H](C)C[C@@H]5C)C[C@@H]4C)O3)C[C@H]2C)[C@@H]1C` [NIGERICIN], the Activity in test [23] is 551.04%; in [24] it was 375.67%; in [25], 747.88%; in test [26], 148.43%; in test [27], 145.4%; in [28], 140.54%. For the same compound, the Activity came to 91.75% in [6]; 88.14% in test [7]; 96.9% in test [8]; 95.98% in test [9]; 106.9% in test [29].

On to `CN(C)C[C@H](O)Cn1c2ccc(Br)cc2c2cc(Br)ccc21` [WISKOSTATIN], for which the Activity turned out to be 1226.54% in test [30]; 789.24% in [31]; 2401.38% in [32]; 267.9% in test [26]; 240.08% in [27]; 131.93% in test [28]. In addition, the Activity came to 68.51% in [6]; 90.21% in [7]; 92.99% in test [8]; 97.71% in test [9]; 96.96% in test [33].
